Experimental data as given in PubChem BioAssay.
Unmarked numbers belong to inactive results. For some assays here: Measured potencies and affinities stand elsewhere. Calls of active or inactive are those of the source.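 Rule for the calls, unless noted: active = calcium signal ratio cut to more than 3 SD under the fully stimulated control mean yet still positive, in both repeats and the primary screen; inactive = the rest.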

molecular target: Short transient receptor potential channel 4 (Mus musculus) (UniProt Q9QUQ5); assay: inhibitors of mouse TRPC4 channel, confirmation, cell-based, second round, Fluo4, HEK293 TRPC4beta/mu-opioid, 1 µM (AID 2637); settings: Fluo4 calcium flux, DAMGO, at 1 µM; active compounds read high;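 for inhibition: percent of integrated ratio relative to wells lacking test compound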
Sequence (Q9QUQ5 whole entry, looked up): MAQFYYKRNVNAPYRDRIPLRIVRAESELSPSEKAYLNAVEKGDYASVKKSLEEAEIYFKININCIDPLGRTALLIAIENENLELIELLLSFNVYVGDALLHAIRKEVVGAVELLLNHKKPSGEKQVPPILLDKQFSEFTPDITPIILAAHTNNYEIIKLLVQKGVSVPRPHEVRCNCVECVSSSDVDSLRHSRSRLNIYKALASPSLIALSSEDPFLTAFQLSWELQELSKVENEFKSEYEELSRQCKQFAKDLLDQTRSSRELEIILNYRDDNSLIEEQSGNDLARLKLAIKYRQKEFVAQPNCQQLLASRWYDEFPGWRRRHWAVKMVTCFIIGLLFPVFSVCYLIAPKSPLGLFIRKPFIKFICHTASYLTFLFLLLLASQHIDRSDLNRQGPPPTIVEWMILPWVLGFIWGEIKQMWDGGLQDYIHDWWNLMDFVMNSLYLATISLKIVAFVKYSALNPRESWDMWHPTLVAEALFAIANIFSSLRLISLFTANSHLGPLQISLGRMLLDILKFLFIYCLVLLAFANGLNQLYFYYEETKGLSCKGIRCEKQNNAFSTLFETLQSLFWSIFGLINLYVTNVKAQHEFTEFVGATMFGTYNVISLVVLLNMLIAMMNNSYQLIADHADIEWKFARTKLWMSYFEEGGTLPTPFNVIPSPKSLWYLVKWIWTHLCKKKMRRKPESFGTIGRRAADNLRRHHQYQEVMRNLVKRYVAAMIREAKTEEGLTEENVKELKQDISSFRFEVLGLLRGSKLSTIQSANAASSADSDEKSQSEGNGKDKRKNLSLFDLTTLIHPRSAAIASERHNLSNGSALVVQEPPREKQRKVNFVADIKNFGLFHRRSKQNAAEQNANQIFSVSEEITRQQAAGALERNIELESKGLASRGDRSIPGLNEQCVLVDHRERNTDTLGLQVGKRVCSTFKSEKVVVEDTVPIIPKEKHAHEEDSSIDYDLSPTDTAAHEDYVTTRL
Procedure, shortened: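 Test system: HEK293 stable line co-expressing TRPC4beta and mu-opioid receptor. Compound dosing: single test compound concentration, 1 µM final. Measured by: Fluo4 calcium fluorescence, kinetic real-time read after baseline. Incubation: Fluo4 loading 45 min, compound exposure 110 s. Probe or stimulus: sequential submaximal then maximal DAMGO stimulation. Controls: ECmax and compound-free wells.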

| SMILES | inhibition | outcome |
| --- | --- | --- |
| CN(C)CCCN(Cc1cc2cc3c(cc2[nH]c1=O)OCO3)C(=S)NCc1ccco1 | 69% (active) | – |
| Cc1cc(OCC(=O)Nc2ccc(N3CCN(C)CC3)cc2)ccc1Cl | – | inactive |
| O=C(Nc1ccccc1Oc1cccnc1)C1CCCN(Cc2ccc(F)cc2)C1 (stereo not given) | 43% (active) | – |
| Cc1ncsc1CCOC(=O)c1cccc([N+](=O)[O-])c1 | 49% (active) | – |
| N#C/C(=N\Nc1cccc([N+](=O)[O-])c1)C(=O)c1ccc(Br)cc1 | – | inactive |
| CC(NC(=O)c1ccco1)C(c1cccs1)N1CCN(c2ccccc2)CC1 (stereo not given) | 51% (active) | – |
| O=C(Cc1ccccc1[N+](=O)[O-])OCc1cccc([N+](=O)[O-])c1 | 62% (active) | – |
| CCOc1cc(CNCCCN2CCOCC2)cc(Br)c1OCc1ccccc1Cl | – | inactive |
| O=C(NCCN1CCOCC1)c1cc2sccc2n1Cc1ccc(F)cc1 | 49% (active) | – |
| Cn1c(-c2ccc(F)cc2)cnc1NCc1ccc(F)cc1F | 46% (active) | – |
| Cc1[nH]c2ccc(C(=O)OC(C)C(=O)N(C)c3ccccc3)cc2c1C (stereo not given) | – | inactive |
| COc1cc(/C=C2\SC(=O)N(c3ccccc3Cl)C2=O)cc([N+](=O)[O-])c1O | – | inactive |
| Cc1ccc2nc(C)cc(Nc3ccc4c(c3)OCCO4)c2c1 | – | inactive |
| CC1CCN(CCCOc2ccc(OCc3ccccc3)cc2)CC1 | – | inactive |
| COCCn1c(SCC(=O)c2ccccc2)nc2ccccc2c1=O | 48% (active) | – |
| O=C(c1ccco1)N1CCN(C/C=C/c2ccccc2)CC1 | 64% (active) | – |
| Nc1cc(N2CCCCC2)c([N+](=O)[O-])cc1Cl | 42% (active) | – |
| Cc1cc(Cl)c2oc(C(=O)N(C)Cc3nccn3C)c(C)c2c1 | – | inactive |
| COc1ccccc1C(=O)Nc1ccc2c(c1)CCCN2C(=O)c1cccs1 | – | inactive |
| COCCNc1c2c(nc3ccccc13)CCC2 | 57% (active) | – |

| SMILES | inhibition | outcome |
| --- | --- | --- |
| Cc1onc(-c2c(F)cccc2Cl)c1C(=O)N(C)CC(=O)Nc1cccc(F)c1 | – | inactive |
| Cc1cc(C)c(S(=O)(=O)c2ccccc2C)c(OCC(C)(C)C)n1 | 43% (active) | – |
| CCCn1c(=O)c2ccccc2n2c(SCCOc3ccccc3)nnc12 | – | inactive |
| CCOc1ccccc1N(C(=O)c1snc(C(N)=O)c1N)C(C(=O)NCc1ccccc1)c1ccc(O)cc1 (stereo not given) | – | inactive |
| Cc1oc(-c2ccoc2)nc1CN(Cc1ccccc1)CC1CC1 | – | inactive |
| CCCN1CN(Cc2ccco2)c2nc3ccccc3n2C1 | 53% (active) | – |
| O=C(O)c1ccc(CSc2nc(-c3ccc(Cl)cc3)cc(C(F)(F)F)n2)cc1 | – | inactive |
| CCCCc1nc2ccccc2c(N)c1CCC (tested in a mixture with another compound) | 69% (active) | – |
| CCOC(=O)c1c(NC(=O)/C=C/C(=O)O)sc(C)c1-c1ccc(C(C)(C)C)cc1 | – | inactive |
| C=C(C)Cn1c(SCC)nc2ccccc2c1=O | – | inactive |
| O=C(Nc1ccccc1N1CCN(C(=O)c2ccc(Cl)cc2)CC1)c1cccc([N+](=O)[O-])c1 | 52% (active) | – |
| CCOC(=O)C1(CCc2ccccc2)CCN(Cc2ccccn2)CC1 | – | inactive |
| c1csc(CNc2nc(-c3cccs3)nc3ccccc23)c1 | – | inactive |
| O=C(c1cccc(C(=O)N2CCN(c3ccccc3)CC2)c1)N1CCN(c2ccccc2)CC1 | 46% (active) | – |
| CCCCN(CCCC)/C(N)=N/c1nc(C)cc(C)n1 | – | inactive |
| O=C(C1CCN(CC2CC=CCC2)CC1)N(CCc1ccccc1)Cc1ccccc1 (stereo not given) | – | inactive |
| CCOC(=O)c1c(NC(=O)C2CC(Cl)=CCC2C(=O)O)sc2c1CCCCC2 (stereo not given) | 43% (active) | – |
| COc1ccc(C)cc1N(C(=O)c1snc(C(N)=O)c1N)C(C(=O)NC1CCCCC1)c1ccc(C)o1 (stereo not given) | 72% (active) | – |
| CCOC(=O)c1c(N)sc(C(O)(C(F)(F)F)C(F)(F)F)c1-c1ccccc1 | – | inactive |
| CNc1nc(NCc2ccccc2)c2ccccc2n1 | 69% (active) | – |

molecular target: Short transient receptor potential channel 4 (Mus musculus) (UniProt Q9QUQ5); assay: mouse TRPC4 channel activators, dose response, cell-based, HEK293 TRPC4/mu-opioid, Fluo-4 calcium (AID 434937;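 active = primary screen activator hit with a dose response curve and TRPC4 channel activation at any tested dose; inactive = no activation, no dose response, or not a primary hit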); settings: HEK293 TRPC4 cells, Fluo-4 calcium fluorescence ratio; series mostly up to 20 µM; activation ratio: at the top concentration

| SMILES | activation ratio |
| --- | --- |
| CN(C)CCCN(Cc1cc2cc3c(cc2[nH]c1=O)OCO3)C(=S)NCc1ccco1 | 1.36 |
| Cc1cc(OCC(=O)Nc2ccc(N3CCN(C)CC3)cc2)ccc1Cl | 23.1 |
| O=C(Nc1ccccc1Oc1cccnc1)C1CCCN(Cc2ccc(F)cc2)C1 (stereo not given) | -1.24 |
| Cc1ncsc1CCOC(=O)c1cccc([N+](=O)[O-])c1 | -0.22 |
| N#C/C(=N\Nc1cccc([N+](=O)[O-])c1)C(=O)c1ccc(Br)cc1 | 9.38 |
| CC(NC(=O)c1ccco1)C(c1cccs1)N1CCN(c2ccccc2)CC1 (stereo not given) | 53.5 |
| O=C(Cc1ccccc1[N+](=O)[O-])OCc1cccc([N+](=O)[O-])c1 | 0.03 |
| CCOc1cc(CNCCCN2CCOCC2)cc(Br)c1OCc1ccccc1Cl | 11.2 |
| O=C(NCCN1CCOCC1)c1cc2sccc2n1Cc1ccc(F)cc1 | 0.59 |
| Cn1c(-c2ccc(F)cc2)cnc1NCc1ccc(F)cc1F | 1.57 |
| Cc1[nH]c2ccc(C(=O)OC(C)C(=O)N(C)c3ccccc3)cc2c1C (stereo not given) | -0.74 |
| COc1cc(/C=C2\SC(=O)N(c3ccccc3Cl)C2=O)cc([N+](=O)[O-])c1O | -2.17 |
| Cc1ccc2nc(C)cc(Nc3ccc4c(c3)OCCO4)c2c1 | 12.3 |
| CC1CCN(CCCOc2ccc(OCc3ccccc3)cc2)CC1 | 9.17 |
| COCCn1c(SCC(=O)c2ccccc2)nc2ccccc2c1=O | 1.92 |
| O=C(c1ccco1)N1CCN(C/C=C/c2ccccc2)CC1 | 14.3 |
| Nc1cc(N2CCCCC2)c([N+](=O)[O-])cc1Cl | -1.45 |
| Cc1cc(Cl)c2oc(C(=O)N(C)Cc3nccn3C)c(C)c2c1 | 0.24 |
| COc1ccccc1C(=O)Nc1ccc2c(c1)CCCN2C(=O)c1cccs1 | -1.22 |
| COCCNc1c2c(nc3ccccc13)CCC2 | 2.15 |

| SMILES | activation ratio |
| --- | --- |
| Cc1onc(-c2c(F)cccc2Cl)c1C(=O)N(C)CC(=O)Nc1cccc(F)c1 | 24.5 |
| Cc1cc(C)c(S(=O)(=O)c2ccccc2C)c(OCC(C)(C)C)n1 | 0.65 |
| CCCn1c(=O)c2ccccc2n2c(SCCOc3ccccc3)nnc12 | -1.49 |
| CCOc1ccccc1N(C(=O)c1snc(C(N)=O)c1N)C(C(=O)NCc1ccccc1)c1ccc(O)cc1 (stereo not given) | -1.66 |
| Cc1oc(-c2ccoc2)nc1CN(Cc1ccccc1)CC1CC1 | -1.07 |
| CCCN1CN(Cc2ccco2)c2nc3ccccc3n2C1 | 2.37 |
| O=C(O)c1ccc(CSc2nc(-c3ccc(Cl)cc3)cc(C(F)(F)F)n2)cc1 | 15.7 |
| CCCCc1nc2ccccc2c(N)c1CCC (tested in a mixture with another compound) | 7.88 |
| CCOC(=O)c1c(NC(=O)/C=C/C(=O)O)sc(C)c1-c1ccc(C(C)(C)C)cc1 | 34.4 |
| C=C(C)Cn1c(SCC)nc2ccccc2c1=O | -1.53 |
| O=C(Nc1ccccc1N1CCN(C(=O)c2ccc(Cl)cc2)CC1)c1cccc([N+](=O)[O-])c1 | 0.11 |
| CCOC(=O)C1(CCc2ccccc2)CCN(Cc2ccccn2)CC1 | 5.51 |
| c1csc(CNc2nc(-c3cccs3)nc3ccccc23)c1 | 5.58 |
| O=C(c1cccc(C(=O)N2CCN(c3ccccc3)CC2)c1)N1CCN(c2ccccc2)CC1 | -0.62 |
| CCCCN(CCCC)/C(N)=N/c1nc(C)cc(C)n1 | 2.45 |
| O=C(C1CCN(CC2CC=CCC2)CC1)N(CCc1ccccc1)Cc1ccccc1 (stereo not given) | 11.5 |
| CCOC(=O)c1c(NC(=O)C2CC(Cl)=CCC2C(=O)O)sc2c1CCCCC2 (stereo not given) | 36.8 |
| COc1ccc(C)cc1N(C(=O)c1snc(C(N)=O)c1N)C(C(=O)NC1CCCCC1)c1ccc(C)o1 (stereo not given) | -0.3 |
| CCOC(=O)c1c(N)sc(C(O)(C(F)(F)F)C(F)(F)F)c1-c1ccccc1 | 18.5 |
| CNc1nc(NCc2ccccc2)c2ccccc2n1 | 13.8 |
